# Mdm2 ligase inh: blocks human Mdm2 ubiquitin ligase activity | cell-based MDM2 ubiquitination luciferase reporter, 2 h; 0 = plate control, 100 = twice control, blank-subtracted | hit rate 0.11% among 210,000 | AID 1230 | signal enhancement, % at 5 µM | Q00987;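 active = signal enhancement of 30% or more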;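 also: luminescence tracks abundance of the self-degrading MDM2-luciferase fusion protein; higher signal means inhibition of MDM2 E3 ligase activity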
#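 Material: stable MDM2–luciferase fusion reporter cells / Quantity: 2000 cells/well / Dosing: single 5 µM compound dose, 0.2% final DMSO / Buffer or medium: DMEM / Schedule: 4 h cell settling then 2 h compound exposure, 37 °C / Detection: luminescence with SteadyLite reagent, 15 min at room temperature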
# Lmaj promast: reduces viability of Leishmania major promastigotes | resazurin fluorescence viability | inhibition, % at 10 µM | hit rate 9% among 200,000; in the data active = inhibition above about 50%;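 also: promastigotes grown with compound for 44 hours at 28 °C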
# S1P4 ag: agonists of human S1P4 receptor. activation, % at 4.98 µM. hit rate 0.35% among 220,000. O95977. AID 1509. S1P4-expressing cell line, agonist reporter assay; in the data active = activation above about 11%;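 also: 0% = DMSO vehicle and 100% = reference agonist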
# Target sequence (O95977 whole entry, looked up): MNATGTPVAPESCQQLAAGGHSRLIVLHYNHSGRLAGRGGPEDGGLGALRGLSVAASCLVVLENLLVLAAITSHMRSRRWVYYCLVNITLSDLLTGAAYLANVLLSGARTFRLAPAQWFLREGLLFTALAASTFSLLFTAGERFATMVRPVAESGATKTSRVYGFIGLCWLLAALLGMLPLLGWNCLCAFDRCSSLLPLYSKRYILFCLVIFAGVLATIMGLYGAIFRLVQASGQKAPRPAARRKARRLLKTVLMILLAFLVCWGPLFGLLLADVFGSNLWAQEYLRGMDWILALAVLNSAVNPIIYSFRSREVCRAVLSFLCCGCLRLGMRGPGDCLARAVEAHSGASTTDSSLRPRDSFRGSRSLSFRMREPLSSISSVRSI
# S1P3 antag: antagonists of human S1P3 receptor; hit rate 0.27% among 170,000; Q99500; inhibition, % at 4.98 µM; CHO S1P3 NFAT-BLA reporter, FRET fluorescence, antagonist mode;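 active = inhibition above the plate cutoff, the mean inhibition of test wells on that plate plus 3 SD, cut at about 28% in these data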;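 also: cells challenged with S1P at its EC80 of 0.8 µM; blue over green emission ratio from cleaved BLA substrate after 4 h stimulation; 0% = S1P-stimulated wells and 100% = unstimulated DMSO-only wells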
# S1P4 antag: antagonists of human S1P4 receptor; inhibition, % at 4.98 µM; hit rate 0.26% among 220,000; AID 1510; S1P4-expressing cells, antagonist mode, reporter read-out; in the data active = inhibition above about 29%;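 also: 0% = wells stimulated with agonist and 100% = vehicle wells without agonist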
# The depositor's hits bear a star; nt = no result given. This is one part of a sample in which hits are shown more often than they occur.
SMILES,Mdm2 ligase inh,Lmaj promast,S1P4 ag,S1P3 antag,S1P4 antag
CCCOc1ccc(C(O)C(CN2CCOCC2)c2ccccc2)cc1 (stereo not given),-3,89*,1,nt,-22
COc1cccc(NC(=O)CSCc2n[nH]c(=O)[nH]2)c1,2,-7,-2,-36,-9
Cn1cc(S(=O)(=O)N2CCCC(C(=O)O)C2)cn1 (stereo not given),-22,-5,2,-15,-14
O=C(Nc1cccc(C(F)(F)F)c1)C(Sc1ncnc2ccccc12)c1ccccc1 (stereo not given),-11,27,-1,-8,-13
CC(C)(C)N1C(=O)c2ccc(C(=O)Nc3ccc(-c4nc5ccccc5[nH]4)cc3)cc2C1=O,nt,-4,1,6,-14
Cc1ccc(OCCCNCCO)c(Br)c1,-13,73*,-4,nt,-1
CCOC(=O)C1(Cc2cccc(OC)c2)CCN(CC2CC=CCC2)CC1 (stereo not given),-4,92*,2,-2,-4
Cc1ccc(S(=O)(=O)/N=C(/Nc2ccc3[nH]c(=O)[nH]c3c2)c2ccc(F)cc2)cc1,-23,-1,1,2,-15
c1ccc(-c2nc(NCCCn3ccnc3)c3ccccc3n2)cc1,-16,54*,-1,-5,10
Cc1cc(=O)n(CC(=O)Nc2cc(Cl)ccc2C)c(C(C)C)n1,-4,8,0,-24,-5
COc1ccc(S(=O)(=O)NC(CC(=O)NCCc2ccccc2)c2ccco2)cc1 (stereo not given),-14,-2,-4,nt,-1
O=C(Nc1ccccc1N1CCN(c2ccc(F)cc2)CC1)c1ccccc1,-17,-5,-1,62*,-6
Oc1ccc2ccccc2c1/C=N/Nc1nnc(-c2ncc[nH]2)c2ccccc12,-16,100*,-2,nt,-17
Cc1ccc(Nc2nc(N3CCOCC3)c3ccccc3n2)cc1,-27,88*,-1,26,6
CCOC(=O)c1c(C)nc(C)c(C(=O)OCC)c1-c1ccco1,-8,nt,-1,-9,-16
COc1ccc(CN2C3CCCC2CC(NC(=O)Nc2ccccc2C)C3)cc1 (stereo not given),-4,85*,1,nt,-4
CC(Cc1cccs1)NC(=O)Nc1cccc(Cl)c1 (stereo not given),nt,68*,-2,nt,4
Cc1cccc(C)c1NC(=S)N(CCN(C)C)C(C)c1ccccn1 (stereo not given),-10,2,-1,-8,-2
Cn1c(CSc2nc3ccccc3n2C)nc2ccccc21,0,4,2,nt,-1
O=C(OC(C(=O)NC1CCCC1)c1cccnc1)C1=Cc2ccccc2OC1 (stereo not given),-15,94*,0,nt,-3
COc1ccc(C2=NN(C(=O)CN3CCCCC3)C(c3ccc(C)cc3)C2)cc1 (stereo not given),-7,73*,-3,-8,18
CCOc1ccc(N=c2oc3cc(O)ccc3cc2C(=O)NCC2CCCO2)cc1 (stereo not given),-10,4,5,nt,-10
Cc1noc(C)c1CSCC(=O)OCc1nc2ccccc2c(=O)n1CC#N,4,-6,0,nt,-11
CN(C)CCCN(C(=O)COc1ccccc1)c1nc2ccc(F)cc2s1,-9,-1,1,-1,6
Cc1cn(C(=O)c2ccccc2)c(=S)n1-c1ccc(Cl)cc1,nt,85*,1,nt,-15
SMILES,Mdm2 ligase inh,Lmaj promast,S1P4 ag,S1P3 antag,S1P4 antag
CS(=O)(=O)Nc1ccc(C(=O)Nc2cccc([N+](=O)[O-])c2)cc1,2,0,0,7,-5
CN(C)Cc1ccccc1Cc1ccccc1,2,0,0,-6,-14
COC(=O)[C@@]1(Cc2ccc(F)cc2)[C@H]2c3cc(C(=O)N4CCCC4)n(Cc4ccc(C(F)(F)F)nc4)c3C[C@H]2CN1C(=O)c1ccccc1,nt,87*,1,-9,8
CCCSc1nc(C)cc(C)c1S(=O)(=O)c1ccccc1C,-1,94*,1,nt,5
COc1ccc(NC(=O)c2cnc3sccn3c2=O)cc1,-16,-5,1,-36,-5
CCc1c(C)nc2cc(-c3cc(OC)cc(OC)c3)nn2c1N1CCN(CCN2CCOCC2)CC1,nt,88*,-2,nt,11
COc1ccc(C(=O)n2c(C)c(CCO)c(=O)n2C)cc1,-4,-11,0,0,9
COC(=O)c1ccc(Cn2nc([N+](=O)[O-])c(Br)c2C)cc1,-3,nt,-1,7,4
CCOC(=O)c1ccc(NC(=O)C(C)Sc2nc(O)c(-c3ccccc3)c(=O)[nH]2)cc1 (stereo not given),-2,-9,1,1,-7
C=CCN1CC(c2nc3ccccc3n2Cc2cccc3ccccc23)CC1=O (stereo not given),-1,87*,-1,nt,3
COc1cccc(/C=C/C(=O)Nc2ccccc2N2CCOCC2)c1,-10,11,-1,-7,-18

# Screening data as filed in PubChem.
